Measured values from ChEMBL document CHEMBL1139268, “Camphor sulfonamide derivatives as novel, potent and selective CXCR3 antagonists” (Bioorg Med Chem Lett, 2009).
≈ marks a conversion by molar mass, not a printed value.

Columns and labels:
[1] = target: T1, C-X-C chemokine receptor type 3 (Homo sapiens, UniProt P49682); test: Antagonist activity at human recombinant CXCR3 receptor expressed in CHO-K1 cells assessed as human IP10-induced calcium flux by FLIPR assay; type: functional, cell-based
T1 sequence (P49682 whole entry): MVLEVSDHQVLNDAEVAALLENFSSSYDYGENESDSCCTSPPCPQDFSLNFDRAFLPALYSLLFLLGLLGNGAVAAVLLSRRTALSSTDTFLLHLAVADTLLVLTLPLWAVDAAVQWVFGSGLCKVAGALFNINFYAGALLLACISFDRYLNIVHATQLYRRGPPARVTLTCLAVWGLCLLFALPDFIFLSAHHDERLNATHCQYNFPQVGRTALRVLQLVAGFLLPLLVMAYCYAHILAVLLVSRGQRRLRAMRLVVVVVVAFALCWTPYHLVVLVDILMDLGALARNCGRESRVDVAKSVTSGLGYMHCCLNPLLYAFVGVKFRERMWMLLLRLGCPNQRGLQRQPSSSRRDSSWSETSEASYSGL

[2] = target: T2, C-X-C chemokine receptor type 3 (Mus musculus, UniProt O88410); test: Antagonist activity at mouse recombinant CXCR3 expressed in human U2OS cells; type: functional, cell-based
T2 sequence (O88410 whole entry): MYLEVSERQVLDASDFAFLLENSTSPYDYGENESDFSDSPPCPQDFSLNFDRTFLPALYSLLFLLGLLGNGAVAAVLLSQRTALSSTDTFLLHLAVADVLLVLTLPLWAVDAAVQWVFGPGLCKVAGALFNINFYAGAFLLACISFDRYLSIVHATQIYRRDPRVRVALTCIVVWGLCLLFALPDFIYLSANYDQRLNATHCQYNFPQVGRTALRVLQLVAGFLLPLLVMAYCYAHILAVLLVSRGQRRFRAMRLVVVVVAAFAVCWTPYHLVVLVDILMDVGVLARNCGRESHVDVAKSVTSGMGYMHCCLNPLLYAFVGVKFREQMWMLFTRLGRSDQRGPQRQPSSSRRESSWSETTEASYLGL
In short: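 Human U2OS cells were transiently transduced with a mixture of recombinant BacMam viruses, one expressing murine CXCR3 and one expressing chimeric G-protein Gqi5.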

[3] = target: T1, C-X-C chemokine receptor type 3; test: Antagonist activity at human recombinant CXCR3 receptor assessed as human IP10-induced calcium mobilization by FLIPR assay; type: functional; details: read-out: pA2 (converted)
[4] = Permeability across artificial membrane; type: ADME; details: PAMPA; read-out: permeability
[5] = Aqueous solubility of the compound; type: physicochemical; details: buffer

Structure (SMILES) | IC50 [1] | also measured
CC1(C)[C@@H]2CC[C@]1(CS(=O)(=O)N1CCN(c3ccc(C(F)(F)F)cn3)CC1)C(=O)C2 | 1.58 µM | 
CC1(C)[C@@H]2CC[C@@]1(CS(=O)(=O)N1CCN(c3ccc(C(F)(F)F)cn3)CC1)C(O)C2 (some centres undefined) | 0.158 µM | 
C[C@H]1CN(S(=O)(=O)C[C@]23CC[C@H](CC2O)C3(C)C)CCN1c1ncc(C(F)(F)F)cc1F (some centres undefined) | 0.0501 µM | IC50 [2]: 0.158 µM
CC1(C)[C@@H]2CC[C@@]1(CS(=O)(=O)N1CCN(c3ccc(C(F)(F)F)cn3)CC1)C(=O)C2 | 0.251 µM | IC50 [2]: 1.26 µM; Kb [3]: 0.126 µM
CC1(C)[C@@H]2CC[C@@]1(CS(=O)(=O)N1CCN(c3cc(C(F)(F)F)ccn3)CC1)C(=O)C2 | 25.1 µM | 
C[C@H]1CN(S(=O)(=O)C[C@]23CC[C@H](CC2=O)C3(C)C)CCN1c1ncc(C(F)(F)F)cn1 | 0.126 µM | IC50 [2]: 1 µM
CC1(C)[C@@H]2CC[C@@]1(CS(=O)(=O)N1CCN(c3nc4ccccc4s3)CC1)C(=O)C2 | > 12.6 µM | 
CC1CN(S(=O)(=O)C[C@]23CC[C@H](CC2=O)C3(C)C)CCN1c1ccc(C(F)(F)F)cn1 (some centres undefined) | 0.316 µM | 
C[C@@H]1CN(c2ccc(C(F)(F)F)cn2)[C@@H](C)CN1S(=O)(=O)C[C@]12CC[C@H](CC1=O)C2(C)C | 6.31 µM | 
C[C@H]1CN(S(=O)(=O)C[C@]23CC[C@H](CC2=O)C3(C)C)CCN1c1ccc(C(F)(F)F)cn1 | 0.158 µM | IC50 [2]: 2.51 µM
CC1(C)[C@@H]2CC[C@@]1(CS(=O)(=O)N1CCN(c3cccc(C(F)(F)F)n3)CC1)C(=O)C2 | 25.1 µM | 
CC1(C)[C@@H]2CC[C@@]1(CS(=O)(=O)N1CCN(c3ccccn3)CC1)C(=O)C2 | > 31.6 µM | 
C[C@H]1CN(S(=O)(=O)C[C@]23CC[C@H](C[C@H]2O)C3(C)C)CCN1c1ccc(C(F)(F)F)cn1 | 0.316 µM | IC50 [2]: 0.631 µM
CC1(C)[C@@H]2CC[C@@]1(CS(=O)(=O)N1CCN(c3ccc(C(F)(F)F)cn3)CC1)C1(C2)OCCO1 | 0.2 µM | 
CC1(C)[C@@H]2CC[C@@]1(CS(=O)(=O)N1CCN(c3ncc(C(F)(F)F)cc3[N+](=O)[O-])CC1)C(=O)C2 | 3.16 µM | 
C[C@@H]1CN(S(=O)(=O)C[C@]23CC[C@H](CC2=O)C3(C)C)CCN1c1ncc(C(F)(F)F)cc1F | 0.501 µM | 
CC(C)C1CN(S(=O)(=O)C[C@]23CC[C@H](CC2=O)C3(C)C)CCN1c1ccc(C(F)(F)F)cn1 (some centres undefined) | > 31.6 µM | 
CCNC(=O)NC1C[C@H]2CC[C@]1(CS(=O)(=O)N1CCN(c3ccc(C(F)(F)F)cn3)CC1)C2(C)C (some centres undefined) | 0.794 µM | 
CC1(C)[C@@H]2CC[C@@]1(CS(=O)(=O)N1CCN(c3ccc(C#N)cn3)CC1)C(=O)C2 | > 31.6 µM | 

Structure (SMILES) | IC50 [1] | also measured
CC1(C)[C@@H]2CC[C@@]1(CS(=O)(=O)N1CCCN(c3ccc(C(F)(F)F)cn3)CC1)C(=O)C2 | 6.31 µM | 
CC1(C)[C@@H]2CC[C@@]1(CS(=O)(=O)NC1CCN(c3ccc(C(F)(F)F)cn3)CC1)C(=O)C2 | 15.8 µM | 
CC1(C)[C@@H]2CC[C@@]1(CS(=O)(=O)N1CCN(c3ccc(C(F)(F)F)cc3F)CC1)C(=O)C2 | 2 µM | 
Cc1ccc(N2CCN(S(=O)(=O)C[C@]34CC[C@H](CC3=O)C4(C)C)CC2)nc1 | > 31.6 µM | 
CC1(C)[C@@H]2CC[C@@]1(CS(=O)(=O)N1CCN(c3ccc(C(F)(F)F)cc3)CC1)C(=O)C2 | > 31.6 µM | 
CC1(C)[C@@H]2CC[C@@]1(CS(=O)(=O)N1CCN(c3ncc(C(F)(F)F)cc3F)[C@H](CO)C1)C(=O)C2 | 0.316 µM | Papp [4]: 56 ×10⁻⁶ cm/s; IC50 [2]: 6.31 µM; solubility [5]: 40 µg/mL (≈ 81 µM)
C[C@H]1CN(S(=O)(=O)C[C@]23CC[C@H](C[C@@H]2O)C3(C)C)CCN1c1ccc(C(F)(F)F)cn1 | 0.0316 µM | IC50 [2]: 0.2 µM
CC1(C)[C@@H]2CC[C@@]1(CS(=O)(=O)N1CCN(c3ccc(C(F)(F)F)cn3)CC1)C(NS(C)(=O)=O)C2 (some centres undefined) | 0.631 µM | 
CC1(C)[C@@H]2CC[C@@]1(CS(=O)(=O)N1CCN(c3ncc(C(F)(F)F)cc3Cl)CC1)C(=O)C2 | 0.398 µM | 
CC1(C)[C@@H]2CC[C@@]1(CS(=O)(=O)N1CCN(c3ccc(C(F)(F)F)c(Cl)n3)CC1)C(=O)C2 | 0.251 µM | 
CC1(C)[C@@H]2CC[C@@]1(CS(=O)(=O)N1CCN(c3ccc(C(F)(F)F)cn3)CC1)C(N)C2 (some centres undefined) | 0.794 µM | 
CC1(C)[C@@H]2CC[C@@]1(CS(=O)(=O)N1CCN(c3ccc(Br)cn3)CC1)C(=O)C2 | 1.58 µM | 
CC1(C)[C@@H]2CC[C@@]1(CS(=O)(=O)N1CCN(c3cc4ccccc4cn3)CC1)C(=O)C2 | 15.8 µM | 
CC1(C)[C@@H]2CC[C@@]1(CS(=O)(=O)N1CCN(c3ncccc3C(F)(F)F)CC1)C(=O)C2 | > 31.6 µM | 
C[C@@H]1CN(S(=O)(=O)C[C@]23CC[C@H](CC2=O)C3(C)C)CCN1c1ccc(C(F)(F)F)cn1 | 0.501 µM | 
CC1(C)[C@@H]2CC[C@@]1(CS(=O)(=O)N1CCN(c3ccc([N+](=O)[O-])cn3)CC1)C(=O)C2 | > 31.6 µM | 
CC1(C)[C@@H]2CC[C@@]1(CS(=O)(=O)N1CCN(c3ccc(C(F)(F)F)nn3)CC1)C(=O)C2 | 5.01 µM | 
CC1(C)[C@@H]2CC[C@@]1(CS(=O)(=O)N1C[C@@H]3C[C@H]1CN3c1ccc(C(F)(F)F)cn1)C(=O)C2 | > 31.6 µM | 

Now from value to compound, other results behind:

IC50 [1] | Structure (SMILES) | also measured
0.2 µM | CC1(O)C[C@H]2CC[C@]1(CS(=O)(=O)N1CCN(c3ccc(C(F)(F)F)cn3)CC1)C2(C)C (some centres undefined) | 
0.0631 µM | C[C@H]1CN(S(=O)(=O)C[C@]23CC[C@H](C[C@H]2O)C3(C)C)CCN1c1ncc(C(F)(F)F)cc1F | IC50 [2]: 1.58 µM
0.0398 µM | C[C@H]1CN(S(=O)(=O)C[C@]23CC[C@H](CC24OCCO4)C3(C)C)CCN1c1ncc(C(F)(F)F)cc1F | IC50 [2]: 1.58 µM
0.631 µM | CC1CN(c2ccc(C(F)(F)F)cn2)CCN1S(=O)(=O)C[C@]12CC[C@H](CC1=O)C2(C)C (some centres undefined) | 
> 31.6 µM | CC(=O)c1ccc(N2CCN(S(=O)(=O)C[C@]34CC[C@H](CC3=O)C4(C)C)CC2)nc1 | 
0.398 µM | CC1(C)[C@@H]2CC[C@@]1(CS(=O)(=O)N1CCN(c3ccc(C(F)(F)F)cn3)C(CO)C1)C(=O)C2 (some centres undefined) | 
0.158 µM | CC1(C)[C@@H]2CC[C@@]1(CS(=O)(=O)N1CCN(c3ncc(C(F)(F)F)cc3F)CC1)C(=O)C2 | IC50 [2]: 0.794 µM
> 31.6 µM | CC1(C)[C@@H]2CC[C@@]1(CS(=O)(=O)N1CCN(c3ccc(C(F)(F)F)cn3)C(c3ccccc3)C1)C(=O)C2 (some centres undefined) | 
0.316 µM | CC1(C)[C@@H]2CC[C@@]1(CS(=O)(=O)N1CCN(c3ncc(C(F)(F)F)cn3)CC1)C(=O)C2 | 
0.631 µM | CC1(C)[C@@H]2CC[C@@]1(CS(=O)(=O)N1CCN(c3ncc(Br)cn3)CC1)C(=O)C2 | 
> 31.6 µM | CN(CCN(C)S(=O)(=O)C[C@]12CC[C@H](CC1=O)C2(C)C)c1ccc(C(F)(F)F)cn1 | 
0.316 µM | CC1(C)[C@@H]2CC[C@@]1(CS(=O)(=O)N1CCN(c3nc(Cl)c(C(F)(F)F)cc3Cl)CC1)C(=O)C2 | 
0.158 µM | C[C@H]1CN(S(=O)(=O)C[C@]23CC[C@H](CC2O)C3(C)C)CCN1c1ccc(C(F)(F)F)cn1 (some centres undefined) | IC50 [2]: 0.631 µM
2 µM | CC(=O)NC1C[C@H]2CC[C@]1(CS(=O)(=O)N1CCN(c3ccc(C(F)(F)F)cn3)CC1)C2(C)C (some centres undefined) | 
7.94 µM | CCNC1C[C@H]2CC[C@]1(CS(=O)(=O)N1CCN(c3ccc(C(F)(F)F)cn3)CC1)C2(C)C (some centres undefined) | 
0.794 µM | CC1(C)[C@@H]2CC[C@@]1(CS(=O)(=O)N1CCN(c3ccc(C(F)(F)F)cn3)CC1)C(F)C2 (some centres undefined) | 
0.631 µM | CCC1CN(S(=O)(=O)C[C@]23CC[C@H](CC2=O)C3(C)C)CCN1c1ccc(C(F)(F)F)cn1 (some centres undefined) | 
31.6 µM | CC1(C)[C@@H]2CC[C@@]1(CS(=O)(=O)N1CCC(Nc3ccc(C(F)(F)F)cn3)CC1)C(=O)C2 | 
